Data taken from publication PMC3774598 (Biochemistry, 2013).

Columns and labels:
saFabI [1] = molecular target: T1, saFabI (Staphylococcus aureus, UniProt Q6GI75); assay: Forward progress curve kinetics of saFabI inhibition; assay type: biochemical; conditions: for tR: residence time tR = 1/k-1, k-1 from progress curves (b); for potency estimated from few doses: read-out: Ki; for slow-binding inhibition of saFabI: curvature of progress curves
T1 sequence (Q6GI75 1-256): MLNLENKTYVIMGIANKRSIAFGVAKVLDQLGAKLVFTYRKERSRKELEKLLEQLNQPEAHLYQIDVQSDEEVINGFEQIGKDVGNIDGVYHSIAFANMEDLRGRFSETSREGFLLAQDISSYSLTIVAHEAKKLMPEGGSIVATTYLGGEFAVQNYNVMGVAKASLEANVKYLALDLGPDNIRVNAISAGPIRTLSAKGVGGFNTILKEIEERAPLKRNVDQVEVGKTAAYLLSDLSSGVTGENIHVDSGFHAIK

saFabI [2] = molecular target: T1, saFabI; assay: Jump dilution assay; assay type: biochemical; conditions: for recovery of enzyme activity after dilution: 1:200 dilution after overnight preincubation with NADP+; for k-1: footnote c: jump dilution curve fitted to Eq 1; for tR: residence time tR = 1/k-1, k-1 from jump dilution (c)
Method in brief: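 Enzyme expressed in E. coli BL21(DE3) and purified by Ni2+ affinity and size exclusion. 10 μM enzyme was preincubated overnight at room temperature with 15 μM inhibitor and 500 μM NADP+. NADPH oxidation was read at 340 nm, 20 °C, and fitted to the Morrison–Walsh integrated equation.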

saFabI R40Q/K41N/S44L = saFabI R40Q/K41N/S44L (Staphylococcus aureus, UniProt Q6GI75, K41N/R40Q/S44L); assay: 32P-NAD+ dissociation kinetics; assay type: binding; conditions: for k-1: footnote d: 32P-NAD-based dissociation curve fitted to Eq 5; for tR: residence time tR = 1/k-1, k-1 from 32P-NAD dissociation (d)

Row | SMILES | tR (saFabI [1]) | k-1 (saFabI R40Q/K41N/S44L) | tR (saFabI R40Q/K41N/S44L) | also measured
1 | N#Cc1ccccc1Oc1ccc(Cl)cc1O [PT447] | 136.4 ^b min | 0.47 ± 0.08 ^d hr^-1 | 127.7 ^d min | recovery of enzyme activity after dilution (saFabI [2]): partially recovered
2 | Cc1ccc(Oc2ccccc2)c(O)c1 [PT53, 5-Methyl-2-phenoxyphenol] | 17.3 ^b min | – | – | potency estimated from few doses (saFabI [1]): 0.38 ± 0.03 nM; k-1 (saFabI [2]): 4.53 ± 0.08 ^c hr^-1; tR (saFabI [2]): 13.2 ^c min
3 | N#Cc1ccccc1Oc1ccc(Br)cc1O [PT443] | 210.9 ^b min | – | – | –
4 | Oc1cc(Cl)ccc1Oc1ccccc1 [PT52] | 35.3 ^b min | 2.13 ± 0.41 ^d hr^-1 | 28.2 ^d min | recovery of enzyme activity after dilution (saFabI [2]): full recovery of enzyme activity; k-1 (saFabI [2]): 2.33 ± 0.03 ^c hr^-1; tR (saFabI [2]): 25.8 ^c min
5 | Oc1ccccc1Oc1ccccc1 [PT51] | ≤ 1 min | – | – | slow-binding inhibition of saFabI (saFabI [1]; in words): slow-binding inhibition could not be observed
6 | O=[N+]([O-])c1ccc(Oc2ccccc2)c(O)c1 [PT104] | 6.6 ^b min | – | – | slow-binding inhibition of saFabI (saFabI [1]; in words): clear slow-binding inhibition; potency estimated from few doses (saFabI [1]): 1.49 ± 0.27 nM
7 | CCCc1ccc(Oc2ccccc2)c(O)c1 [PT02] | 60.9 ^b min | 0.57 ± 0.09 ^d hr^-1 | 105.3 ^d min | –
8 | CCc1ccc(Oc2ccccc2)c(O)c1 [PT01] | 63.8 ^b min | 0.72 ± 0.08 ^d hr^-1 | 83.3 ^d min | –
9 | CCCCCCc1ccc(Oc2ccccc2)c(O)c1 [PT04, 5-hexyl-2-phenoxyphenol] | – | 0.13 ± 0.04 ^d hr^-1 | 461.5 ^d min | –
10 | CCCCCc1ccc(Oc2ccccc2)c(O)c1 [PT03] | 300.0 ^b min | 0.32 ± 0.17 ^d hr^-1 | 187.5 ^d min | –
11 | CCCCCCc1ccc(Oc2ccccc2C)c(O)c1 [PT70] | – | – | – | change of affinity by the 2′-substituent (saFabI [1]; B-ring ortho position SAR, in words, PT70 data not shown): increased affinity
